# From PubChem BioAssay
# KLK7 zymogen act – proKLK7 (human) activation, primary screen. hit rate 0.9% among 370,000. P49862. activation, % at 7 µM. purified proKLK7, EDANS-DABCYL substrate fluorescence; 100% is mature enzyme control, 0% vehicle. AID 652039;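 active = activation above the mean of all tested compounds plus 3 SD, computed per campaign excluding outliers beyond control limits, cut at about 13% in these data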
# RanGTP-Imp inh – inhibitors of RanGTP-importin-beta interaction, primary screen, biochemical, FRET, CFP-Ran, YFP-importin-beta, homogeneous; cell-free CFP-Ran/YFP-importin-beta FRET ratio; inhibition, % (concentration not given with the values); hit rate 1.1% among 300,000;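 active = more than half of the replicate wells show a fall in the fluorescence ratio signal beyond about 16%, limit read from the data, passing the limit was not always enough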;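 note: 0% = DMSO wells and 100% = Ran loaded with GDP instead of GTP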
# Runt-CBFb FRET – Runt domain-CBFb interaction inhibition | inhibition, % at 20 µM | Cerulean-Runt/Venus-CBFb FRET ratio 530/480, 1 h | AID 1496 | hit rate 0.46% among 220,000;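 active = inhibition over about 50% at 20 µM in the single-dose screen, limit read from the data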;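 note: 0% = DMSO wells and 100% = excess unlabeled CBFb competitor control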
#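 test system = Cerulean-Runt domain fusion protein, energy donor | probe or stimulus = Venus-CBFb binding partner, 100 nM | incubation = two 1 h room-temperature incubations shielded from light | detection = fluorescence energy transfer, 422 nm excitation, 530/480 nm emission | measure = loss of energy transfer signal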
# AI-2 QS modul – modulators of Vibrio harveyi AI-2 quorum sensing system; activity change, % at 7.5 µM; hit rate 0.4% among 300,000; Vibrio harveyi JMH597 AI-2 luminescence/OD600 ratio, 9 h; active compounds read low; strain lacks LuxN and CqsS sensors; 0 = neutral-control median; AID 2094; in the data active = activity change below about -75%, passing the limit was not always enough;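 note: luminescence divided by OD600 gain over 9 h not by final OD600 alone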
# Runt-SMMHC FRET – Runt domain-CBFb-SMMHC interaction inhibition; Cerulean-Runt/Venus-CBFb-SMMHC FRET ratio 530/480, 1 h; AID 1434; inhibition, % at 20 µM; hit rate 0.74% among 220,000;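 active = mean inhibition across duplicate retests at 20 µM reaching about 50%, limit read from the data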;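 note: 0% = DMSO wells and 100% = wells with excess untagged CBFb-SMMHC; inhibitors lower the FRET ratio by blocking Runt binding to CBFb-SMMHC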
# Wee1 degr inh – human Wee1 degradation inhibition, primary screen | P30291 | HeLa Luc-Wee1K328M stability, luciferase luminescence; 100% = proteasome inhibitor MG132 effect | reporter increase, % at 5 µM | hit rate 1.2% among 220,000 | AID 1321;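 active = activation above the mean of all tested compounds plus 3 SD, set per screening run, cut at about 8.8% in these data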;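 note: cells exposed to compound for 20 h before luminescence read; 0% = DMSO alone and 100% = MG132 at 30 µM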
# Numbers without * were called inactive; . = no result shown. Rows were chosen to be rich in hits. Some 2.9% of all compounds tested hit in one or more screens of this group.
SMILES,KLK7 zymogen act,RanGTP-Imp inh,Runt-CBFb FRET,AI-2 QS modul,Runt-SMMHC FRET,Wee1 degr inh
CCC(C)n1c(NC(=O)c2ccccc2)c(C#N)c2nc3ccccc3nc21 (configuration not stated),-5,21*,16,14,66*,-1
COc1ccc(C2NC(=O)c3ccccc3O2)c(OC)c1OC (configuration not stated),-2,-3,0,14,2,-3
C=CCNC(=O)CC1C(=O)NCCN1Cc1ccc(-c2ccccc2)cc1 (configuration not stated),-2,-1,-1,19,-1,11*
COc1ccc2cc3cc(C(=O)NCCN4CCc5ccccc5C4)sc3nc2c1,-7,2,-1,26,-13,-2
C=CCN1C(=O)/C(=C2/Sc3ccccc3N2CCCS(=O)(=O)O)SC1=S,0,45*,66*,30,65*,0
COc1ccc(NS(=O)(=O)c2ccc(Cl)c(N)c2)cc1Br,0,-4,0,16,-11,-1
COc1cccc2cc(C(=O)NCC3CCCO3)c(=O)oc12 (configuration not stated),-6,-3,0,19,-2,0
c1ccc2nc3ccccc3nc2c1,0,4,-1,40,-1,-2
COCCCNC(=O)c1c(N)n(-c2ccc(S(N)(=O)=O)cc2)c2nc3ccccc3nc12,-101,61*,57*,37,82*,3
Cc1ccc(C(=O)Nc2ncc(C)s2)o1,1,4,1,.,-1,1
CCn1c(C)nc2cc(C(=O)N/N=C(\C)c3ccccc3O)ccc21,-2,-3,0,11,2,0
NC(=O)c1ccc(Oc2cccc3cccnc23)c([N+](=O)[O-])c1,0,-1,36,21,85*,0
Cn1cccc1-c1nc2ccc(NC(=O)c3ccccc3)cc2[nH]1,0,0,0,0,-2,10*
O=C(Nc1nc2c(s1)CN(Cc1ccccc1)CC2)C1CCC1,0,2,42,9,130*,3
CC(=O)C1=C(c2ccccc2)NC(=O)NC1c1cccs1 (configuration not stated),0,3,.,8,.,.
Cc1ccc(NC(=O)c2noc3c2CCCCC3)cc1,0,3,0,21,-2,4
CCOC(=O)c1c(C)nn(Cc2cccc(Cl)c2)c1N,-1,2,70*,-9,-1,0
CN(NC1CC(=O)N(c2ccccc2)C1=O)c1ccccc1 (configuration not stated),0,.,3,.,2,11*
CCOC(=O)/C(C#N)=C\C=C1C=CN(C)C=C1,0,51*,.,9,-86,4
Oc1nc(Nc2ccccc2)sc1/C=C1\C=Nc2ccccc21,0,21*,-8,45,-3,3
CC(C)(C)OC(=O)N1CCC[C@H]1C(=O)Nc1ccc(Br)cc1,0,2,.,52,.,.
Cc1ccc(CNC(=O)c2ccc(N3CCC4(CC3)CC(c3ccccc3)=NO4)c(NC(=O)c3ccc(Cl)c([N+](=O)[O-])c3)c2)cc1,0,-2,.,8,.,.
O=C1CCNc2cc3ccccc3cc21,.,38*,16,5,75*,0
Cc1ccc(-c2nc(-c3nccc4ccccc34)oc2-c2ccccc2)cc1,-6,1,7,14,72*,1
O=c1nc(-c2ccccc2)cc(-c2ccccc2)[nH]1,6,3,0,14,0,-2
SMILES,KLK7 zymogen act,RanGTP-Imp inh,Runt-CBFb FRET,AI-2 QS modul,Runt-SMMHC FRET,Wee1 degr inh
CSCCC(=O)N1CCCC(N(C)CCc2ccccc2)C1 (configuration not stated),0,0,.,12,.,.
CCN1CCN(c2ccc(NC(=O)CC3OC(=O)c4ccccc43)cc2C)CC1 (configuration not stated),0,.,.,.,.,.
Cc1cc(C(=O)CSc2cccc[n+]2[O-])c(C)n1-c1ccccc1,1,4,4,25,-2,1
Cc1cc(NS(=O)(=O)c2ccc(NC(=O)c3cc4c(=O)n5ccccc5nc4s3)cc2)nc(C)n1,0,7,33,29,74*,-2
COCCCNC(=O)c1c(N)n(-c2ccccc2)c2nc3ccccc3nc12,-54,87*,54*,15,81*,0
Cc1ccc(Cn2c(=N)c(C(=O)NCC3CCCO3)cc3c(=O)n4ccccc4nc32)cc1 (configuration not stated),-1,161*,.,15,.,.
